Series [1] can be described thus: Cytotoxicity against rat IEC-6 cells assessed as cell survival at 10 uM after 72 hrs by MTT assay relative to control. In kind it is cell-based. Particulars: read-out: Survival. A general note: Tetrazolium assays rely on reduction of a dye to a coloured formazan, in cell work by metabolically active cells.
Series [2] addresses T1, X-box-binding protein 1 (Rattus norvegicus) (UniProt Q9R1S4).
T1 sequence (whole entry): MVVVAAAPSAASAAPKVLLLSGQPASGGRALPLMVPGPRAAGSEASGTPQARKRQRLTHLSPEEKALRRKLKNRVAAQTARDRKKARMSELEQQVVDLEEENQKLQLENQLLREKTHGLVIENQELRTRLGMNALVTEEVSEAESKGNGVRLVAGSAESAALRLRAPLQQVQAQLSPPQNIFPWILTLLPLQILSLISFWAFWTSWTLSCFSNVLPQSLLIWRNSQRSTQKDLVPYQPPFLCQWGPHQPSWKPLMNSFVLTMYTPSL
As to the kind of experiment: Transactivation of XBP1 in rat IEC-6 cells at 10 uM after 48 hrs by dual luciferase reporter gene assay relative to con2. The class given is cell-based. In outline:
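XBP 1 transcriptional activation measured by dual luciferase reporter detection. Con 2 is the pGL3-basic vector control, and activation is expressed as a fold ratio against it. Con 1 serves as background contrast, and 8-oxodihydrocoptisine is the positive control. Compounds are tested at 10 μM.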
(In general: Reporter assays use an easily measured gene product as a stand-in for the process of interest.)

Molecules are shown by their SMILES. The source made the active and inactive calls. No cut-off for these calls is given here.

For the molecule `C/C1=C\C[C@]2(C(C)C)CC[C@@](C)(O2)[C@@H]2CC[C@@](C)(O2)[C@@H](O)CC1=O` (relative stereo), the viability at 72 h, 10 µM in series [1] is 87%. Moreover, in series [2], the outcome was Active.

In series [2], `O=c1c2c3c(ccc2cc2n1CCc1cc4c(cc1-2)OCO4)OCO3` returned a fold change (FC) of 2.2.

For the molecule `C/C1=C\[C@@H](O)C[C@@]2(C)O[C@@H]2C[C@]2(C(C)C)CC[C@@](C)(O2)[C@H](O)CC1=O`, in series [1], the viability at 72 h, 10 µM was determined as 87%. The molecule also had a fold change (FC) in series [2] of 2.5.

Regarding `C/C1=C/C[C@@H](O)[C@@]2(C)CC[C@@](C(C)C)(C[C@@H](O)[C@]3(C)CC[C@H]1O3)O2`, in series [1], the viability at 72 h, 10 µM stood at 87%. The molecule also showed a fold change (FC) in series [2] of 1.5.

For `C/C1=C\CC[C@]2(C)O[C@H]2C[C@]2(C(C)C)CC[C@@](C)(O2)[C@H](O)CC1=O` (relative stereo), the viability at 72 h, 10 µM in series [1] stood at 87%. For the same molecule, in series [2], the outcome was Active.

Consider `CC(C)[C@@]12CC[C@@](C)(O1)[C@H](O)CC/C(C=O)=C/CC[C@@]1(C)O[C@@H]1C2`, for which the viability at 72 h, 10 µM in series [1] amounted to 87%. This molecule had a fold change (FC) in series [2] of 1.6.

Consider `CC(C)[C@@]12CC[C@@](C)(O1)[C@@H]1CC[C@@](C)(O1)[C@@H](O)C[C@@H]1O[C@@]1(C)[C@H](O)C2`, for which the viability at 72 h, 10 µM in series [1] was found to be 87%. In addition, in series [2], the outcome was Active.

Take `C/C1=C\CC[C@@]2(C)O[C@@H]2C[C@]2(C(C)C)CC[C@@](C)(O2)[C@H](O)CC1`: the viability at 72 h, 10 µM in series [1] was 87%. Moreover, the outcome in series [2] was Active.

As to `C/C1=C\[C@@H](O)C[C@@]2(C)O[C@@H]2C[C@]2(C(C)C)CC[C@@](C)(O2)[C@H](O)CC1`, the viability at 72 h, 10 µM in series [1] came out at 87%. For the same molecule, the result in series [2] was Active.

As to `C/C1=C\CC[C@@]2(C)O[C@@H]2C[C@]2(C(C)C)CC[C@@](C)(O2)[C@H](O)CC1=O` (relative stereo), in series [1], the viability at 72 h, 10 µM stood at 87%. In series [2], this molecule gave a fold change (FC) of 1.5.
